# Calls of active or inactive are those of the source. No cut-off for these calls is given here.
# Tests used:
# [1] = Toxicity in rabbit erythrocytes assessed as induction of hemolysis at 160 uM incubated for 1 hr by microplate reader assay; assay type: cell-based, Oryctolagus cuniculus; details: erythrocyte
# In short: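 Rabbit red blood cells in PBS were mixed 1:1 by volume with peptide solution and incubated 1 h at 37 °C, then spun at 1000 g for 5 min. Hemoglobin in the supernatant was read at 540 nm. PBS defined 0% hemolysis and 0.1% Triton X-100 defined 100%.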
# [2] = Retention time of the compound by UPLC method; assay type: physicochemical
# [3] = Cytotoxicity against human GES-1 cells after 48 hrs by MTT assay; assay type: cell-based; details: GES1, 48 h
# In short: (§1)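 Cells grown in RPMI1640 with 10% heat-inactivated FBS and 1% penicillin-streptomycin at 37 °C, 5% CO2. Log-phase cells were seeded at 5 × 10^3/well 24 h before treatment, exposed to a range of peptide concentrations for 48 h, then given MTT for 4 h. Formazan was dissolved in DMSO and A490 read. Survival was computed relative to untreated wells, and IC50 taken from the survival curve.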
# MCF7 [4] = experiment: Anticancer activity against human MCF7 cells after 48 hrs by MTT assay; assay type: functional, cell-based; details: MCF7, 48 h; in short: as §1
# K562 = experiment: Anticancer activity against human K562 cells after 48 hrs by MTT assay; assay type: functional, cell-based; details: K562, 48 h; in short: as §1
# MCF7 [5] = experiment: Induction of cytochrome c release in cytoplasm of human MCF7 cells at 20 uM incubated for 2 hrs by ELISA method (reference value: 44.1 +/- 2.7 ng); assay type: functional
# [6] = Anticancer activity against human K562/ADR cells after 48 hrs by MTT assay; assay type: functional, cell-based; in short: as §1
# MCF7 [7] = experiment: Induction of cell membrane alteration in human MCF7 cells at 20 uM incubated for 30 mins by acridine orange/ethidium bromide double staining method; assay type: functional, cell-based
# In short: (§2)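 MCF-7 cells were plated at 1 × 10^5/well and grown 24 h, then given peptide for 30 min. Cells were washed twice with PBS and stained 10 min in the dark with cold PBS containing acridine orange and ethidium bromide. Excess dye was washed off, then cells were imaged by fluorescence microscopy. Red EB staining marks membrane-compromised cells.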
# [8] = Increase in adriamycin uptake in human K562/ADR cells at 5 uM after 2.5 hrs by fluorescence spectrophotometry; assay type: ADME, cell-based
# In short: (§3)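 2 × 10^5 MCF-7/ADM or K562/ADM cells were co-incubated 2.5 h with ADM plus peptide, or with verapamil as comparator. After washing in cold PBS, cells were lysed in 0.75 M HCl/0.2% Triton X-100 in isopropanol. Lysate ADM fluorescence was measured by spectrofluorometry at ex 460/em 610 nm.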
# MCF7 [9] = experiment: Antimigratory activity in human MCF7 cells assessed as inhibition of cell migration at 5 uM incubated for 48 hrs by wound healing assay; assay type: functional, cell-based
# In short: (§4)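 MCF-7 cells were seeded at 2 × 10^5/well and grown 24 h to 90% confluence. A cell-free gap was scratched, and cells migrated in serum-free medium with peptide for 48 h. Wound closure was photographed at 0 h and 48 h.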
# MCF7 [10] = experiment: Antimigratory activity in human MCF7 cells assessed as inhibition of cell migration at 5 uM incubated for 48 hrs by transwell migration assay; assay type: functional, cell-based
# In short: (§5)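 Transwell chambers with a porous membrane separating upper and lower compartments. 4 × 10^4 MCF-7 cells were placed in the upper chamber in peptide-containing medium and incubated 48 h. Cells that reached the lower membrane surface were counted.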
# [11] = Increase in adriamycin uptake in human K562/ADR cells at 5 uM after 2.5 hrs by fluorescence microscopy; assay type: ADME, cell-based
# In short: (§6)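 2 × 10^5 MCF-7/ADM or K562/ADM cells were co-incubated 2.5 h with ADM plus peptide, or with verapamil as comparator. Cells were washed with cold PBS and ADM fluorescence was imaged by fluorescence microscopy.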
# MCF7 [12] = experiment: Induction of cytochrome c release in mitochondria of human MCF7 cells at 20 uM incubated for 2 hrs by ELISA method (reference value: 347.8 +/- 14.5 ng); assay type: functional
# [13] = Increase in adriamycin uptake in human MCF7/ADR cells at 5 uM after 2.5 hrs by fluorescence spectrophotometry; assay type: ADME, cell-based; details: nci/adr-res; in short: as §3
# [14] = Increase in adriamycin uptake in human MCF7/ADR cells at 5 uM after 2.5 hrs by fluorescence microscopy; assay type: ADME, cell-based; details: nci/adr-res; in short: as §6
# K562/Adr [15] = experiment: Potentiation of adriamycin-induced cytotoxicity against human K562/ADR cells at 5 uM after 48 hrs by MTT assay; assay type: functional, cell-based
# In short: (§7)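 ADM-resistant MCF-7/ADM or K562/ADM cells, grown in RPMI1640 with 10% FBS at 37 °C and 5% CO2, were seeded at 1 × 10^4 per well and held 24 h. Fixed peptide was added, followed by graded ADM concentrations, for 48 h. MTT was then given for 4 h at 37 °C, formazan dissolved in DMSO and absorbance read at 570 nm. Verapamil served as positive control.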
# MCF7 [16] = experiment: Induction of cytochrome c release in human MCF7 cells at 20 uM incubated for 2 hrs by ELISA method (reference value: 364.2 +/- 20.5 ng); assay type: functional
# MCF7 [17] = experiment: Induction of cytochrome c release in extracellular region of human MCF7 cells at 20 uM incubated for 2 hrs by ELISA method (reference value: 15.7 +/- 0.77 ng); assay type: functional
# MCF7 [18] = experiment: Induction of mitochondrial membrane potential depolarization in human MCF7 cells at 20 uM incubated for 2 hrs by JC1 staining; assay type: functional, cell-based
# In short: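 MCF-7 cells were plated at 1 × 10^5/well, grown 24 h, and treated with peptide for 2 h. Mitochondrial membrane potential was assessed with a JC-1 kit by imaging red and green fluorescence.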
# MCF7 [19] = experiment: Induction of cytochrome c release in human MCF7 cells at 5 to 20 uM incubated for 2 hrs by ELISA method
# [20] = Drug uptake in cytosol of human MCF7 cells at 20 uM incubated for 5 mins or 30 mins by fluorescein isothiocyanate labeling based fluorescence microscopy; assay type: ADME, cell-based
# In short: (§8)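 MCF-7 cells were plated at 1 × 10^5/well and grown 24 h, then exposed to FITC-labeled peptides for 5 min or 30 min. Cells were washed three times with cold PBS, and intracellular fluorescence was imaged by fluorescence microscopy.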
# NCI/ADR-RES [21] = experiment: Potentiation of adriamycin-induced cytotoxicity against human MCF7/ADR cells at 5 uM after 48 hrs by MTT assay; assay type: functional, cell-based; in short: as §7
# MCF7 [22] = experiment: Induction of cell membrane morphology changes in human MCF7 cells at 20 uM incubated for 30 mins by scanning electron microscopy; assay type: functional, cell-based
# In short: (§9)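 MCF-7 cells were grown 24 h on coverslips at 1 × 10^5/well and exposed to peptide for 30 min. Cells were gently PBS-washed, fixed in 2.5% glutaraldehyde, and examined by scanning electron microscopy.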
# [23] = Anticancer activity against human MCF7/ADR cells after 48 hrs by MTT assay; assay type: functional, cell-based; details: NCI/ADR-RES; in short: as §1
# MCF7 [24] = experiment: Induction of cell membrane morphology changes in human MCF7 cells at 5 uM incubated for 30 mins by scanning electron microscopy; assay type: functional, cell-based; in short: as §9
# [25] = Increase in adriamycin uptake in human MCF7/ADR cells at 0.5 uM after 2.5 hrs by fluorescence microscopy; assay type: ADME, cell-based; details: nci/adr-res; in short: as §6
# MCF7 [26] = experiment: Induction of cytochrome c release in cytoplasm of human MCF7 cells at 5 uM incubated for 2 hrs by ELISA method (reference value: 44.1 +/- 2.7 ng); assay type: functional
# MCF7 [27] = experiment: Induction of cytochrome c release in human MCF7 cells at 5 uM incubated for 2 hrs by ELISA method (reference value: 364.2 +/- 20.5 ng); assay type: functional
# MCF7 [28] = experiment: Antimigratory activity in human MCF7 cells assessed as inhibition of cell migration at 0.5 uM incubated for 48 hrs by wound healing assay; assay type: functional, cell-based; in short: as §4
# MCF7 [29] = experiment: Induction of cell membrane alteration in human MCF7 cells at 5 uM incubated for 30 mins by acridine orange/ethidium bromide double staining method; assay type: functional, cell-based; in short: as §2
# MCF7 [30] = experiment: Antimigratory activity in human MCF7 cells assessed as inhibition of cell migration at 0.5 uM incubated for 48 hrs by transwell migration assay; assay type: functional, cell-based; in short: as §5
# MCF7 [31] = experiment: Induction of cytochrome c release in mitochondria of human MCF7 cells at 5 uM incubated for 2 hrs by ELISA method (reference value: 347.8 +/- 14.5 ng); assay type: functional
# MCF7 [32] = experiment: Induction of cytochrome c release in extracellular region of human MCF7 cells at 5 uM incubated for 2 hrs by ELISA method (reference value: 15.7 +/- 0.77 ng); assay type: functional
# K562/Adr [33] = experiment: Potentiation of adriamycin-induced cytotoxicity against human K562/ADR cells at 0.5 uM after 48 hrs by MTT assay; assay type: functional, cell-based; in short: as §7
# NCI/ADR-RES [34] = experiment: Potentiation of adriamycin-induced cytotoxicity against human MCF7/ADR cells at 0.5 uM after 48 hrs by MTT assay; assay type: functional, cell-based; in short: as §7
# [35] = Increase in adriamycin uptake in human MCF7/ADR cells at 0.5 uM after 2.5 hrs by fluorescence spectrophotometry; assay type: ADME, cell-based; details: nci/adr-res; in short: as §3
# [36] = Increase in adriamycin uptake in human K562/ADR cells at 0.5 uM after 2.5 hrs by fluorescence spectrophotometry; assay type: ADME, cell-based; in short: as §3
# MCF7 [37] = experiment: Induction of mitochondrial membrane potential depolarization in human MCF7 cells at 5 uM incubated for 2 hrs by JC1 staining; assay type: functional, cell-based
# In short: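 MCF-7 cells plated at 1 × 10^5 per well, grown 24 h, then exposed to peptide for 2 h. Mitochondrial membrane potential was assessed with a JC-1 mitochondrial membrane potential kit. Green (monomer) and red (J-aggregate) fluorescence were imaged, with merged orange taken as normal potential.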
# [38] = Increase in adriamycin uptake in human K562/ADR cells at 0.5 uM after 2.5 hrs by fluorescence microscopy; assay type: ADME, cell-based; in short: as §6
# [39] = Drug uptake in cytosol of human MCF7 cells at 5 uM incubated for 5 mins or 30 mins by fluorescein isothiocyanate labeling based fluorescence microscopy; assay type: ADME, cell-based; in short: as §8
# MCF7 [40] = experiment: Induction of cytochrome c release in extracellular region of human MCF7 cells incubated for 2 hrs by ELISA method (reference value: 15.7 +/- 0.77 ng); assay type: functional
# MCF7 [41] = experiment: Induction of cytochrome c release in mitochondria of human MCF7 cells incubated for 2 hrs by ELISA method (reference value: 347.8 +/- 14.5 ng); assay type: functional
# MCF7 [42] = experiment: Induction of cytochrome c release in cytoplasm of human MCF7 cells incubated for 2 hrs by ELISA method (reference value: 44.1 +/- 2.7 ng); assay type: functional
# MCF7 [43] = experiment: Induction of cytochrome c release in human MCF7 cells incubated for 2 hrs by ELISA method (reference value: 364.2 +/- 20.5 ng); assay type: functional
compound,measurement,setting,value
H-VKRFKKFFRKLKKRV-NH2,Activity,[1],Non-toxic
same,Retention_time,[2],3.13 min
same,IC50,[3],93.3 µM
same,IC50,MCF7 [4],5.5 µM
same,IC50,K562,8.7 µM
H-VKRFKKFFRKLKKHV-NH2,Activity,[1],Non-toxic
same,Retention_time,[2],3.28 min
same,IC50,[3],105 µM
same,IC50,MCF7 [4],5 µM
same,IC50,K562,10.5 µM
H-VKRFKKFFRKLKKSV-NH2,Activity,MCF7 [5],60.3 ng
same,Activity,[1],Non-toxic
same,IC50,[6],31.6 µM
same,Activity,MCF7 [7],Active
same,Retention_time,[2],3.38 min
same,Activity,[8],Active
same,inhibition,MCF7 [9],Active
same,inhibition,MCF7 [10],Active
same,IC50,[3],102 µM
same,Activity,[11],Active
same,Activity,MCF7 [12],301.4 ng
same,Activity,[13],Active
same,Activity,[14],Active
same,Activity,K562/Adr [15],Active
same,Activity,MCF7 [16],353.4 ng
same,Activity,MCF7 [17],14.7 ng
same,Activity,MCF7 [18],Active
same,IC50,MCF7 [4],21.9 µM
same,Activity,MCF7 [19],Dose-dependent effect
same,Drug uptake,[20],Active
same,IC50,K562,26.9 µM
same,Activity,NCI/ADR-RES [21],Active
same,Activity,MCF7 [22],Active
same,IC50,[23],24.1 µM
H-VKRFKKFFRKLKKGV-NH2,Activity,[1],Non-toxic
same,Retention_time,[2],3.25 min
same,IC50,[3],107 µM
same,IC50,MCF7 [4],15.8 µM
same,IC50,K562,14.8 µM
H-VKRFKKFFRKLKKLV-NH2,Activity,[1],Non-toxic
same,Activity,MCF7 [24],Active
same,IC50,[6],3.3 µM
same,Activity,[25],Active
same,Activity,MCF7 [26],59.9 ng
same,Retention_time,[2],3.84 min
same,Activity,MCF7 [27],354.8 ng
same,inhibition,MCF7 [28],Active
same,Activity,MCF7 [29],Active
same,IC50,[3],77.6 µM
same,inhibition,MCF7 [30],Active
same,Activity,MCF7 [31],303.8 ng
same,Activity,MCF7 [32],14.9 ng
same,Activity,K562/Adr [33],Active
same,Activity,NCI/ADR-RES [34],Active
same,Activity,[35],Active
same,Activity,[36],Active
same,Activity,MCF7 [37],Active
same,IC50,MCF7 [4],3.6 µM
same,IC50,K562,1.1 µM
same,Activity,[38],Active
same,Drug uptake,[39],Active
same,IC50,[23],4.4 µM
H-VKRFKKFFRKLKKDV-NH2,Activity,[1],Non-toxic
same,Retention_time,[2],3.38 min
same,IC50,[3],120 µM
same,IC50,MCF7 [4],19.9 µM
same,IC50,K562,44.7 µM
O=c1[nH]cc(F)c(=O)[nH]1 [FLUOROURACIL],Activity,MCF7 [40],15.7 ng
same,Activity,MCF7 [41],319.2 ng
same,Activity,MCF7 [42],49.6 ng
same,IC50,[3],30.9 µM
same,IC50,MCF7 [4],26.9 µM
same,Activity,MCF7 [43],357 ng
same,IC50,K562,31.6 µM
